Results on 12 compounds are retold here after ChEMBL document CHEMBL1137008, “Cancer preventive agents 9. Betulinic acid derivatives as potent cancer chemopreventive agents” (Bioorg Med Chem Lett, 2009).

Series [1] can be described thus: Cytotoxicity against human Raji cells assessed as cell viability at 1000 molar ratio after 48 hrs by trypan blue staining method. It counts as cell-based. Conditions: read-out: Activity. The method in brief:
(§1)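 Raji cells (EBV genome-carrying, Burkitt's lymphoma) grown in RPMI-1640 with 10% FBS; incubated 48 h at 37 °C with 4 mM n-butyric acid, 32 pM TPA and test compound in DMSO at stated compound/TPA molar ratio; viability determined by Trypan blue staining.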

The test system of series [2] is Raji. As to the kind of experiment: Inhibition of TPA-induced EBV-early antigen activation in human Raji cells assessed as EA induction at 10 molar ratio after 48 hrs relative to TPA. Also noted: scale not given: the % may be the effect or the level left. It counts as cell-based. Conditions: human gammaherpesvirus 4. In a few lines:
(§2)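 Raji cells (virus non-producer, spontaneous EA activation <0.1%) incubated 48 h at 37 °C with 4 mM n-butyric acid plus 32 pM TPA and compound in DMSO; smears stained by indirect immunofluorescence with NPC patient EBV-EA-positive serum, ≥500 cells counted; EA-positive cells expressed relative to butyrate+TPA control (100%); triplicates; IC50 as mol ratio to 32 pmol TPA.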

The test system of series [3] is Raji. The series is described as follows: Inhibition of TPA-induced EBV-early antigen activation in human Raji cells assessed as EA induction at 1000 molar ratio after 48 hrs relative to TPA. The format is cell-based. Conditions: human gammaherpesvirus 4. Also noted: scale not given: the % may be the effect or the level left. The method in brief:
as §2

Series [4] is described as follows: Cytotoxicity against human Raji cells assessed as cell viability at 10 molar ratio after 48 hrs by trypan blue staining method. It counts as cell-based. The following applies: read-out: Activity. In a few lines: as §1
The test system of series [5] is Raji. As to the kind of experiment: Inhibition of TPA-induced EBV-early antigen activation in human Raji cells assessed as EA induction at 500 molar ratio after 48 hrs relative to TPA. The format is cell-based. Also noted: scale not given: the % may be the effect or the level left. The following applies: human gammaherpesvirus 4. In a few lines: as §2
Series [6] can be described thus: Inhibition of TPA-induced EBV-early antigen activation in human Raji cells assessed as EA induction after 48 hrs relative to TPA. The format is cell-based, human gammaherpesvirus 4. In a few lines:
as §2

Series [7] concerns Raji. As to the kind of experiment: Inhibition of TPA-induced EBV-early antigen activation in human Raji cells assessed as EA induction at 100 molar ratio after 48 hrs relative to TPA. It counts as cell-based. Also noted: scale not given: the % may be the effect or the level left. The following applies: human gammaherpesvirus 4. The method in brief: as §2
Series [8] is described as follows: Cytotoxicity against human Raji cells assessed as cell viability at 100 molar ratio after 48 hrs by trypan blue staining method. The format is cell-based. Conditions: read-out: Activity. In a few lines:
as §1

Series [9] is described as follows: Cytotoxicity against human Raji cells assessed as cell viability at 500 molar ratio after 48 hrs by trypan blue staining method. It counts as cell-based. Conditions: read-out: Activity. The method in brief:
as §1

As to `C=C(C)[C@@H]1CC[C@]2(C(=O)O)CC[C@]3(C)[C@H](CC[C@@H]4[C@@]5(C)CC[C@H](OC(=O)/C=C/C=C/C)C(C)(C)[C@@H]5CC[C@]43C)[C@@H]12`, in [1], the viability at 48 h, 1000 molar ratio worked out at 70%. Besides, the Activity in the series on Raji [2] was 90.2%; with Raji [3], 0%; with Raji [5], 25.7%; with Raji [7], 65.7%. Moreover, the viability at 48 h, 10 molar ratio in series [4] was above 80%. In addition, in series [6], the IC50 is 295 molar ratio. In addition, the viability at 48 h, 100 molar ratio in [8] was above 80%. Moreover, the viability at 48 h, 500 molar ratio in series [9] was above 80%.

Turning to `C=C(C)[C@@H]1CC[C@]2(C(=O)O)CC[C@]3(C)[C@H](CC[C@@H]4[C@@]5(C)CC[C@H](OC(=O)CC(C)(C)C(=O)O)C(C)(C)[C@@H]5CC[C@]43C)[C@@H]12` [BEVIRIMAT], in series [1], the viability at 48 h, 1000 molar ratio was 60%. The Activity with Raji [3] came to 6.1%; in the series on Raji [5], 36.1%; in the series with Raji [7] it was 74.2%. In addition, the viability at 48 h, 10 molar ratio in series [4] was above 80%. Moreover, the IC50 in [6] was found to be 396 molar ratio. Further, in [8], the viability at 48 h, 100 molar ratio was above 80%. The viability at 48 h, 500 molar ratio in series [9] was above 80%.

Turning to `C=C(C)[C@@H]1CC[C@]2(C(=O)O)CC[C@]3(C)[C@H](CC[C@@H]4[C@@]5(C)C[C@H](O)C(C)(C)[C@@H]5CC[C@]43C)[C@@H]12`, the viability at 48 h, 1000 molar ratio in [1] came to 60%. Also, the Activity stood at 100% in the series on Raji [2], 14.2% in the series with Raji [3], 39.2% with Raji [5] and 79% in the series on Raji [7]. The viability at 48 h, 10 molar ratio in [4] was above 80%. The IC50 in series [6] was found to be 475 molar ratio. The viability at 48 h, 100 molar ratio in [8] is above 80%. Moreover, the viability at 48 h, 500 molar ratio in series [9] is above 80%.

`C=C(C)[C@@H]1CC[C@]2(C(=O)O)CC[C@]3(C)[C@H](CC[C@@H]4[C@@]5(C)CC[C@H](OC(=O)CC/C=C\C/C=C\C/C=C\C/C=C\C/C=C\C/C=C\CC)C(C)(C)[C@@H]5CC[C@]43C)[C@@H]12`: in [1], the viability at 48 h, 1000 molar ratio is 60%. Further, the Activity with Raji [2] stood at 100%; in the series on Raji [3], 17%; in the series on Raji [5], 53.8%; with Raji [7] it was 83.2%. In addition, the viability at 48 h, 10 molar ratio in series [4] is above 80%. The IC50 in series [6] was 546 molar ratio. In series [8], the viability at 48 h, 100 molar ratio was above 80%. In addition, the viability at 48 h, 500 molar ratio in [9] is above 80%.

With `C=C(C)[C@@H]1CC[C@]2(C(=O)O)CC[C@]3(C)[C@H](CC[C@@H]4[C@@]5(C)CC[C@H](OC(=O)CCCCCCC/C=C\C/C=C\C/C=C\CC)C(C)(C)[C@@H]5CC[C@]43C)[C@@H]12`, the viability at 48 h, 1000 molar ratio in series [1] is 60%. Besides, the Activity with Raji [2] is 97%; in the series on Raji [3], 10.9%; in the series with Raji [5], 43.3%; in the series with Raji [7] it was 77.8%. For the same compound, the viability at 48 h, 10 molar ratio in series [4] is above 80%. For the same compound, the IC50 in series [6] stood at 445 molar ratio. The viability at 48 h, 100 molar ratio in series [8] is above 80%. Further, the viability at 48 h, 500 molar ratio in series [9] is above 80%.

With `COc1cc(/C=C/C(=O)CC(=O)/C=C/c2ccc(O)c(OC)c2)ccc1O` [CURCUMIN], the viability at 48 h, 1000 molar ratio in [1] came out at 60%. Also, the Activity in the series on Raji [2] was 100%; with Raji [3] it was 0%; in the series with Raji [5] it was 22.8%; in the series with Raji [7] it was 81.7%. In addition, the viability at 48 h, 10 molar ratio in series [4] was above 80%. Further, the IC50 in series [6] was determined as 341 molar ratio. Further, in series [8], the viability at 48 h, 100 molar ratio was above 80%. Besides, the viability at 48 h, 500 molar ratio in [9] was above 80%.

For `C=C(C)[C@@H]1CC[C@]2(C(=O)O)CC[C@]3(C)[C@H](CC[C@@H]4[C@@]5(C)CC[C@H](OC(=O)C[C@H](C)CO)C(C)(C)[C@@H]5CC[C@]43C)[C@@H]12`, in series [1], the viability at 48 h, 1000 molar ratio was determined as 70%. For the same compound, the Activity stood at 93.1% in the series on Raji [2], 0% with Raji [3], 29.3% in the series with Raji [5] and 70.1% in the series on Raji [7]. In addition, the viability at 48 h, 10 molar ratio in series [4] was above 80%. Also, in series [6], the IC50 was 303 molar ratio. Besides, the viability at 48 h, 100 molar ratio in [8] is above 80%. In [9], the viability at 48 h, 500 molar ratio was above 80%.

As to `C=C(C)[C@@H]1CC[C@]2(C(=O)O)CC[C@]3(C)[C@H](CC[C@@H]4[C@@]5(C)CC[C@H](OC(=O)CCCCCCC/C=C\C/C=C\CCCCC)C(C)(C)[C@@H]5CC[C@]43C)[C@@H]12`, the viability at 48 h, 1000 molar ratio in series [1] came out at 60%. For the same compound, the Activity in the series on Raji [2] amounted to 94.8%; in the series on Raji [3], 7.3%; with Raji [5] it was 37.9%; with Raji [7], 75.9%. Further, in series [4], the viability at 48 h, 10 molar ratio is above 80%. The IC50 in [6] worked out at 390 molar ratio. Further, the viability at 48 h, 100 molar ratio in series [8] is above 80%. Moreover, the viability at 48 h, 500 molar ratio in series [9] was above 80%.

Take `C=C(C)[C@@H]1CC[C@]2(C(=O)O)CC[C@]3(C)[C@H](CC[C@@H]4[C@@]5(C)CC[C@H](OC(=O)CCC/C=C\C/C=C\C/C=C\C/C=C\CCCCC)C(C)(C)[C@@H]5CC[C@]43C)[C@@H]12`: in series [1], the viability at 48 h, 1000 molar ratio was determined as 60%. Further, the Activity was 100% with Raji [2], 12.3% in the series with Raji [3], 46.1% in the series on Raji [5] and 79% with Raji [7]. Moreover, the viability at 48 h, 10 molar ratio in series [4] was above 80%. Besides, the IC50 in [6] was 482 molar ratio. Also, the viability at 48 h, 100 molar ratio in series [8] is above 80%. Besides, in series [9], the viability at 48 h, 500 molar ratio was above 80%.

Turning to `C=C(C)[C@@H]1CC[C@]2(C(=O)O)CC[C@]3(C)[C@H](CC[C@@H]4[C@@]5(C)CC[C@H](O)C(C)(C)[C@@H]5CC[C@]43C)[C@@H]12` [BETULINIC ACID], in [1], the viability at 48 h, 1000 molar ratio was 60%. The Activity in the series with Raji [2] stood at 100%; in the series with Raji [3], 7.9%; in the series on Raji [5], 37.2%; in the series on Raji [7], 75.1%. Further, the viability at 48 h, 10 molar ratio in series [4] was above 80%. Besides, the IC50 in series [6] is 403 molar ratio. Further, the viability at 48 h, 100 molar ratio in series [8] was above 80%. For the same compound, the viability at 48 h, 500 molar ratio in [9] is above 80%.

As to `C=C(C)[C@@H]1CC[C@]2(C(=O)O)CC[C@]3(C)[C@H](CC[C@@H]4[C@@]5(C)[C@@H](C(=O)O)[C@H](OC(=O)CC(C)(C)C(=O)O)C(C)(C)[C@@H]5CC[C@]43C)[C@@H]12`, the viability at 48 h, 1000 molar ratio in [1] is 60%. Besides, the Activity is 93.8% in the series with Raji [2], 5.1% in the series on Raji [3], 35% in the series on Raji [5] and 72% in the series on Raji [7]. Besides, in series [4], the viability at 48 h, 10 molar ratio is above 80%. Moreover, the IC50 in [6] is listed as 349 molar ratio. Besides, in [8], the viability at 48 h, 100 molar ratio is above 80%. The viability at 48 h, 500 molar ratio in series [9] was above 80%.

For the compound `C=C(C)[C@@H]1CC[C@]2(C(=O)O)CC[C@]3(C)[C@H](CC[C@@H]4[C@@]5(C)CC[C@H](OC(=O)C[C@H](C)C(=O)O)C(C)(C)[C@@H]5CC[C@]43C)[C@@H]12`, in series [1], the viability at 48 h, 1000 molar ratio was found to be 60%. Also, the Activity with Raji [2] came out at 94.2%; with Raji [3] it was 0%; in the series with Raji [5] it was 31.5%; in the series with Raji [7], 71%. The viability at 48 h, 10 molar ratio in [4] was above 80%. Moreover, in series [6], the IC50 is listed as 308 molar ratio. Further, the viability at 48 h, 100 molar ratio in [8] is above 80%. Besides, in [9], the viability at 48 h, 500 molar ratio is above 80%.
